Data from PMC8923172 (Antimicrobial Agents and Chemotherapy, 2022).
Marks after values point to notes of the source that are not given here. Residues, ends and D or L forms follow the SMILES beside them.

Experiments:
[1] = Serum biochemistry of rats at the end of treatment; format: in vivo, Sprague-Dawley rats; conditions: median (IQR)
[2] = Single-dose i.v. pharmacokinetics in a vervet; format: in vivo, vervet/African green monkey (Chlorocebus aethiops sabaeus); conditions: 3 mg/kg single i.v. bolus, n=1
Method in brief: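 Adult male vervet given a single 3 mg/kg i.v. bolus of test compound. Blood was sampled at 0.5, 1, 4, 8, 24, 48, 72, 96, 120 and 192 h. Clarified plasma was diluted 1:10 into 5% formic acid-5% acetonitrile and quantified by UPLC with photodiode array detection. Noncompartmental analysis used nominal times; λz was fitted over up to the last four log-linear points.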

In the case of `CC[C@H](C)[C@@H]1NC(=O)[C@@H]2CSSC[C@H](NC(=O)[C@H](CCCNC(=N)N)NC(=O)[C@@H]3CSSC[C@H](NC1=O)C(=O)N[C@@H]([C@@H](C)O)C(=O)N[C@@H](CCCNC(=N)N)C(=O)NCC(=O)N[C@@H](Cc1ccccc1)C(=O)N3)C(=O)N[C@@H](CC(C)C)C(=O)N[C@H]1CSSC[C@H](NC(=O)[C@H](C(C)C)NC(=O)CNC(=O)[C@H](CCCNC(=N)N)NC(=O)[C@H](CCCNC(=N)N)NC1=O)C(=O)N[C@@H](CCCNC(=N)N)C(=O)N2` [RTD-1, Rhesus theta (θ) defensin-1] (HELM PEPTIDE1{G.F.C.R.C.L.C.R.R.G.V.C.R.C.I.C.T.R}$PEPTIDE1,PEPTIDE1,3:R3-16:R3|PEPTIDE1,PEPTIDE1,5:R3-14:R3|PEPTIDE1,PEPTIDE1,7:R3-12:R3|PEPTIDE1,PEPTIDE1,1:R1-18:R2$$$V2.0), the A/G ([1]; female, 5 mg/kg/day) is reported as 2.1 (0.2), the ALP ([1]; female, 5 mg/kg/day) is reported as 92.0 (21.0) U/L and the ALT ([1]; female, 5 mg/kg/day) is reported as 35.0 (7.0) U/L. For the same molecule, the AST ([1]; female, 5 mg/kg/day) was 139.0 (35.0) U/L, the Albumin ([1]; female, 5 mg/kg/day) was 3.9 (0.3) g/dL and the CK ([1]; female, 5 mg/kg/day) was 792.0 (198.0) U/L. The Calcium ([1]; female, 5 mg/kg/day) was 9.8 (0.2) mg/dL, the Chloride ([1]; female, 5 mg/kg/day) was 105.0 (2.0) mmol/L and the Cholesterol ([1]; female, 5 mg/kg/day) was 55.0 (15.0) mg/dL. The Creatinine ([1]; female, 5 mg/kg/day) was 0.3 (0.0) mg/dL, the GGT ([1]; female, 5 mg/kg/day) was 0.0 (0.0) U/L and the Globulin ([1]; female, 5 mg/kg/day) was 1.8 (0.1) g/dL. The Glucose ([1]; female, 5 mg/kg/day) was 97.0 (16.0) mg/dL, the Phos ([1]; female, 5 mg/kg/day) was 7.3 (0.8) mg/dL and the Potassium ([1]; female, 5 mg/kg/day) was 4.9 (0.4) mmol/L. For the same molecule, the Sodium ([1]; female, 5 mg/kg/day) was 143.0 (1.0) mmol/L, the T-Bil ([1]; female, 5 mg/kg/day) was 0.0 (0.0) mg/dL and the TP ([1]; female, 5 mg/kg/day) was 5.8 (0.5) g/dL. For the same molecule, the Triglycerides ([1]; female, 5 mg/kg/day) was 25.0 (7.0) mg/dL, the “Urea N” value ([1]; female, 5 mg/kg/day) was 20.0 (2.0) mg/dL and the A/G ([1]; female, 10 mg/kg/day) was 2.2 (0.2). For the same molecule, the ALP ([1]; female, 10 mg/kg/day) was 109.5 (30.5) U/L, the ALT ([1]; female, 10 mg/kg/day) was 32.5 (6.0) U/L and the AST ([1]; female, 10 mg/kg/day) was 122.0 (14.3) U/L. For the same molecule, the Albumin ([1]; female, 10 mg/kg/day) was 3.9 (0.1) g/dL, the CK ([1]; female, 10 mg/kg/day) was 473.5 (211.3) U/L and the Calcium ([1]; female, 10 mg/kg/day) was 10.0 (0.3) mg/dL. The Chloride ([1]; female, 10 mg/kg/day) was 105.0 (2.0) mmol/L, the Cholesterol ([1]; female, 10 mg/kg/day) was 55.0 (26.5) mg/dL and the Creatinine ([1]; female, 10 mg/kg/day) was 0.3 (0.0) mg/dL. The GGT ([1]; female, 10 mg/kg/day) was 0.0 (0.0) U/L, the Globulin ([1]; female, 10 mg/kg/day) was 1.8 (0.2) g/dL and the Glucose ([1]; female, 10 mg/kg/day) was 99.0 (5.5) mg/dL. For the same molecule, the Phos ([1]; female, 10 mg/kg/day) was 7.1 (0.8) mg/dL, the Potassium ([1]; female, 10 mg/kg/day) was 5.1 (0.5) mmol/L and the Sodium ([1]; female, 10 mg/kg/day) was 142.5 (1.0) mmol/L. The T-Bil ([1]; female, 10 mg/kg/day) was 0.0 (0.0) mg/dL, the TP ([1]; female, 10 mg/kg/day) was 5.7 (0.4) g/dL and the Triglycerides ([1]; female, 10 mg/kg/day) was 26.0 (11.5) mg/dL. The “Urea N” value ([1]; female, 10 mg/kg/day) was 21.0 (1.8) mg/dL, the A/G ([1]; female, 20 mg/kg, day 2) was 3.0 (0.4)^c^,^d^,^e and the ALP ([1]; female, 20 mg/kg, day 2) was 142.0 (34.5)^d^,^e U/L. The ALT ([1]; female, 20 mg/kg, day 2) was 62.0 (28.5)^c^,^d^,^e U/L, the AST ([1]; female, 20 mg/kg, day 2) was 397.0 (345.5)^d^,^e U/L and the Albumin ([1]; female, 20 mg/kg, day 2) was 3.0 (0.6)^d^,^e g/dL. For the same molecule, the CK ([1]; female, 20 mg/kg, day 2) was 1,506.0 (2,604.5) U/L, the Calcium ([1]; female, 20 mg/kg, day 2) was 10.3 (0.6)^c^,^d mg/dL and the Chloride ([1]; female, 20 mg/kg, day 2) was 104.0 (3.0) mmol/L. For the same molecule, the Cholesterol ([1]; female, 20 mg/kg, day 2) was 52.0 (6.5) mg/dL, the Creatinine ([1]; female, 20 mg/kg, day 2) was 0.5 (0.2)^c^,^d^,^e mg/dL and the GGT ([1]; female, 20 mg/kg, day 2) was 4.0 (5.5)^c^,^d^,^e U/L. The Globulin ([1]; female, 20 mg/kg, day 2) was 1.0 (0.3)^c^,^d^,^e g/dL, the Glucose ([1]; female, 20 mg/kg, day 2) was 218.0 (70.0)^c^,^d^,^e mg/dL and the Phos ([1]; female, 20 mg/kg, day 2) was 9.3 (5.0) mg/dL. For the same molecule, the Potassium ([1]; female, 20 mg/kg, day 2) was 4.9 (0.7) mmol/L, the Sodium ([1]; female, 20 mg/kg, day 2) was 141.0 (2.5)^c mmol/L and the T-Bil ([1]; female, 20 mg/kg, day 2) was 0.0 (0.0) mg/dL. For the same molecule, the TP ([1]; female, 20 mg/kg, day 2) was 3.9 (0.8)^c^,^d^,^e g/dL, the Triglycerides ([1]; female, 20 mg/kg, day 2) was 106.0 (36.5)^c^,^d^,^e mg/dL and the “Urea N” value ([1]; female, 20 mg/kg, day 2) was 20.0 (3.0) mg/dL. The A/G ([1]; male, 5 mg/kg/day) was 2.2 (0.3), the ALP ([1]; male, 5 mg/kg/day) was 212.0 (40.3) U/L and the ALT ([1]; male, 5 mg/kg/day) was 40.0 (9.8) U/L. For the same molecule, the AST ([1]; male, 5 mg/kg/day) was 133.0 (34.0) U/L, the Albumin ([1]; male, 5 mg/kg/day) was 3.8 (0.0) g/dL and the CK ([1]; male, 5 mg/kg/day) was 765.5 (395.5) U/L. For the same molecule, the Calcium ([1]; male, 5 mg/kg/day) was 9.8 (0.4) mg/dL, the Chloride ([1]; male, 5 mg/kg/day) was 104.5 (1.8) mmol/L and the Cholesterol ([1]; male, 5 mg/kg/day) was 70.5 (10.3) mg/dL. For the same molecule, the Creatinine ([1]; male, 5 mg/kg/day) was 0.2 (0.1) mg/dL, the GGT ([1]; male, 5 mg/kg/day) was 0.0 (0.0) U/L and the Globulin ([1]; male, 5 mg/kg/day) was 1.7 (0.2) g/dL. For the same molecule, the Glucose ([1]; male, 5 mg/kg/day) was 72.5 (16.3) mg/dL, the Phos ([1]; male, 5 mg/kg/day) was 8.5 (0.5) mg/dL and the Potassium ([1]; male, 5 mg/kg/day) was 5.2 (0.2) mmol/L. For the same molecule, the Sodium ([1]; male, 5 mg/kg/day) was 144.0 (1.8) mmol/L, the T-Bil ([1]; male, 5 mg/kg/day) was 0.0 (0.0) mg/dL and the TP ([1]; male, 5 mg/kg/day) was 5.5 (0.2) g/dL. The Triglycerides ([1]; male, 5 mg/kg/day) was 37.0 (21.5) mg/dL, the “Urea N” value ([1]; male, 5 mg/kg/day) was 16.5 (4.0) mg/dL and the A/G ([1]; male, 10 mg/kg/day) was 2.4 (0.2). For the same molecule, the ALP ([1]; male, 10 mg/kg/day) was 212.5 (51.5) U/L, the ALT ([1]; male, 10 mg/kg/day) was 32.5 (4.5) U/L and the AST ([1]; male, 10 mg/kg/day) was 113.5 (16.8) U/L. The Albumin ([1]; male, 10 mg/kg/day) was 3.7 (0.2) g/dL, the CK ([1]; male, 10 mg/kg/day) was 612.5 (254.8) U/L and the Calcium ([1]; male, 10 mg/kg/day) was 9.7 (0.2) mg/dL. For the same molecule, the Chloride ([1]; male, 10 mg/kg/day) was 105.0 (1.0) mmol/L, the Cholesterol ([1]; male, 10 mg/kg/day) was 66.0 (14.3) mg/dL and the Creatinine ([1]; male, 10 mg/kg/day) was 0.3 (0.1) mg/dL. For the same molecule, the GGT ([1]; male, 10 mg/kg/day) was 0.0 (0.0) U/L, the Globulin ([1]; male, 10 mg/kg/day) was 1.6 (0.2) g/dL and the Glucose ([1]; male, 10 mg/kg/day) was 83.0 (6.8) mg/dL. The Phos ([1]; male, 10 mg/kg/day) was 8.6 (1.0) mg/dL, the Potassium ([1]; male, 10 mg/kg/day) was 5.1 (0.3) mmol/L and the Sodium ([1]; male, 10 mg/kg/day) was 144.0 (0.0) mmol/L. For the same molecule, the T-Bil ([1]; male, 10 mg/kg/day) was 0.0 (0.0) mg/dL, the TP ([1]; male, 10 mg/kg/day) was 5.4 (0.3) g/dL and the Triglycerides ([1]; male, 10 mg/kg/day) was 29.0 (5.3) mg/dL. For the same molecule, the “Urea N” value ([1]; male, 10 mg/kg/day) was 19.0 (3.5) mg/dL, the A/G ([1]; male, 20 mg/kg, day 2) was 2.7 (0.1)^c^,^d^,^e and the ALP ([1]; male, 20 mg/kg, day 2) was 232.0 (45.0) U/L. The ALT ([1]; male, 20 mg/kg, day 2) was 74.0 (38.0)^d^,^e U/L, the AST ([1]; male, 20 mg/kg, day 2) was 245.0 (100.0)^d^,^e U/L and the Albumin ([1]; male, 20 mg/kg, day 2) was 2.7 (0.0)^c^,^d^,^e g/dL. For the same molecule, the CK ([1]; male, 20 mg/kg, day 2) was 707.0 (615.0) U/L, the Calcium ([1]; male, 20 mg/kg, day 2) was 9.4 (0.5)^d mg/dL and the Chloride ([1]; male, 20 mg/kg, day 2) was 101.0 (1.0)^c^,^d^,^e mmol/L. The Cholesterol ([1]; male, 20 mg/kg, day 2) was 67.0 (7.0) mg/dL, the Creatinine ([1]; male, 20 mg/kg, day 2) was 0.4 (0.1)^c^,^d^,^e mg/dL and the GGT ([1]; male, 20 mg/kg, day 2) was 0.0 (0.0) U/L. The Globulin ([1]; male, 20 mg/kg, day 2) was 1.0 (0.0)^c^,^d^,^e g/dL, the Glucose ([1]; male, 20 mg/kg, day 2) was 175.0 (35.0)^c^,^d^,^e mg/dL and the Phos ([1]; male, 20 mg/kg, day 2) was 9.3 (3.8) mg/dL. For the same molecule, the Potassium ([1]; male, 20 mg/kg, day 2) was 5.1 (0.6) mmol/L, the Sodium ([1]; male, 20 mg/kg, day 2) was 140.0 (2.0)^c^,^d^,^e mmol/L and the T-Bil ([1]; male, 20 mg/kg, day 2) was 0.1 (0.2) mg/dL. The TP ([1]; male, 20 mg/kg, day 2) was 3.7 (0.1)^c^,^d^,^e g/dL, the Triglycerides ([1]; male, 20 mg/kg, day 2) was 193.0 (111.0)^c^,^d^,^e mg/dL and the “Urea N” value ([1]; male, 20 mg/kg, day 2) was 28.0 (6.0)^c^,^d^,^e mg/dL. For the same molecule, the AUCτ [2] was 21,949 ng · h/mL, the CL [2] was 2.27 mL/min/kg and the MRT [2] was 4.71 h. It also gave a Vss [2] of 0.639 L/kg and a λz [2] of 0.204 h⁻¹.
